The source made the active and inactive calls. No cut-off for these calls is given here.
Experiments:
[1] = Metabolic stability in human liver microsomes assessed as half life preincubated for 5 mins followed by NADPH addition measured upto 60 mins by LC-MS/MS analysis; type: ADME, Microsome
[2] = Apparent intrinsic clearance in human liver microsomes measured upto 60 mins by LC-MS/MS analysis; type: ADME, Microsome; conditions: 1 h
[3] = Metabolic stability in mouse liver microsomes assessed as half life preincubated for 5 mins followed by NADPH addition measured upto 60 mins by LC-MS/MS analysis; type: ADME, Microsome
[4] = Apparent intrinsic clearance in mouse liver microsomes measured upto 60 mins by LC-MS/MS analysis; type: ADME, Microsome; conditions: 1 h
[5] = biological target: T1, Histone-lysine N-methyltransferase SMYD3 (Homo sapiens, UniProt Q9H7B4); experiment: Inhibition of SMYD3 (unknown origin) using MAP3K2 peptide as substrate pretreated for 30 mins followed by substrate addition and measured after 30 mins by MTase Glo reagent based luminescence assay
T1 sequence (Q9H7B4 whole entry): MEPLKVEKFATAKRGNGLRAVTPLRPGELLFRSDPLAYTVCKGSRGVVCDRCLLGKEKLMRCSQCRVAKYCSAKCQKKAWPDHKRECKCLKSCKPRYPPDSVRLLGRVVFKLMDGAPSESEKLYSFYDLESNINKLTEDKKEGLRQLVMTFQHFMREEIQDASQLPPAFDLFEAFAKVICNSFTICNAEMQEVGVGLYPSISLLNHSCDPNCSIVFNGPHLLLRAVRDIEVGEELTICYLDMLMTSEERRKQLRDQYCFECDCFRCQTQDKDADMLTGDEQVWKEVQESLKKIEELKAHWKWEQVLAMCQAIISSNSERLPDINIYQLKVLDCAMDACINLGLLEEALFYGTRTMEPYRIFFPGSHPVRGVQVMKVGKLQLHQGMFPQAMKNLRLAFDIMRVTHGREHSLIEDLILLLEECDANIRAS
Summary of the method: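 SMYD3 IC50 values taken as mean of duplicate experiments.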

[6] = biological target: T2, Histone-lysine N-methyltransferase SMYD3 (Homo sapiens) (UniProt Q9H7B4); experiment: Irreversible inhibition of SMYD3 (unknown origin) using MAP3K2 peptide as substrate assessed as Kinact pretreated for 5 mins followed by substrate addition and measured after 60 mins by MTase Glo reagent based luminescence assay
T2 sequence (whole entry): T1 sequence (Q9H7B4 whole entry)

[7] = biological target: T1, Histone-lysine N-methyltransferase SMYD3; experiment: Irreversible inhibition of SMYD3 (unknown origin) using MAP3K2 peptide as substrate pretreated for 5 mins followed by substrate addition and measured after 60 mins by MTase Glo reagent based luminescence assay
[8] = biological target: T2, Histone-lysine N-methyltransferase SMYD3 (Homo sapiens); experiment: Irreversible inhibition of SMYD3 (unknown origin) using MAP3K2 peptide as substrate assessed as kinact/Ki ratio pretreated for 5 mins followed by substrate addition and measured after 60 mins by MTase Glo reagent based luminescence assay
[9] = biological target: T2, Histone-lysine N-methyltransferase SMYD3 (Homo sapiens); experiment: Inhibition of SMYD3 in human HepG2 cells assessed as inhibition of cell proliferation incubated for 3 days by CellTiter-Glo luminescent assay; type: cell-based
[10] = biological target: T2, Histone-lysine N-methyltransferase SMYD3 (Homo sapiens); experiment: Inhibition of SMYD3 in human HepG2 cells assessed as inhibition of anchorage-independent colony formation in 3D culture cells incubated for 1 to 2 weeks by thiazolyl blue tetrazolium bromide based; type: cell-based
[11] = biological target: T2, Histone-lysine N-methyltransferase SMYD3 (Homo sapiens); experiment: Inhibition of SMYD3 in human HepG2 cells assessed as decrease in MAP3K2 methylation at 20 uM incubated for 24 hrs by cIEF based immunoassay relative to control; type: cell-based
Summary of the method: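 HepG2 cells exposed to 20 μM for 24 h, DMSO control. MAP3K2-me2/me3 quantified by capillary isoelectric focusing in a nanofluidic proteomic immunoassay. Levels expressed relative to DMSO-treated cells.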

HepG2 = experiment: Downregulation of SMYD3 in human HepG2 cells at 5 to 20 uM incubated for 24 hrs by Western blot analysis; type: functional
Summary of the method: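 SMYD3 protein in HepG2 cells probed by Western blot after exposure at 5 and 20 μM, with DMSO control for comparison.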

[12] = GSH reactivity in pH 7.4 phosphate buffer assessed as pseudo first -order rate constant at 0.25 mM in presence of glutathione by HPLC-MS analysis; type: physicochemical; conditions: pH 7.4, 250 µM
[13] = Apparent permeability across apical to basolateral side in human Caco2 cells by LC-MS/MS analysis; type: ADME, cell-based; conditions: Caco-2
[14] = Apparent permeability across basolateral to apical side in human Caco2 cells by LC-MS/MS analysis; type: ADME, cell-based; conditions: Caco-2

Row | half-life [1] | CLH(app) [2] | half-life [3] | CLH(app) [4] | IC50 [5] | Structure (SMILES) | other results
1 | 40 min | 23 uL/min/mL | 1 min | 750 uL/min/mL |  | CCCOC(=O)N1CCN(C(=O)c2ccc3c(Cl)ccnc3c2)CC1 | 
2 | 36 min | 26 uL/min/mL | 41 min | 22 uL/min/mL | 0.37 µM | CCCOC(=O)N1CCN(C(=O)c2ccc3c(Cl)cc(-c4ccc(C)cc4)nc3c2)CC1 | 
3 | 35 min | 20 uL/min/mL | 52 min | 13 uL/min/mL | 0.0117 µM | CCCOC(=O)N1CCN(C(=O)c2ccc3c(Cl)cc(-c4ccc(C5(N)CC5)cc4)nc3c2)C[C@H]1C | Kinact [6]: 0.055 min⁻¹; Ki [7]: 0.44 µM; Ratio [8]: 2110 M⁻¹ s⁻¹; GI50 [9]: 17.7 µM; GI50 [10]: 1.04 µM; inhibition [11]: 66%; inhibition (INH) (HepG2): 50%
4 | 33 min | 28 uL/min/mL | 13 min | 70 uL/min/mL | 0.3 µM | CCCOC(=O)N1CCN(C(=O)c2ccc3c(Cl)cc(-c4ccccc4)nc3c2)CC1 | Kinact [6]: 0.193 min⁻¹; Ki [7]: 3.9 µM; Ratio [8]: 833 M⁻¹ s⁻¹; GI50 [9]: > 100 µM
5 | 17 min | 53 uL/min/mL | 46 min | 20 uL/min/mL |  | CCCOC(=O)N1CCN(C(=O)c2ccc3c(Cl)cc(-c4ccc(C(=O)NC)cc4)nc3c2)CC1 | Kinact [6]: 0.127 min⁻¹; Ki [7]: 3.06 µM; Ratio [8]: 692 M⁻¹ s⁻¹; GI50 [9]: > 100 µM
6 |  |  |  |  |  | CCCOC(=O)N1CCN(C(=O)c2ccc3c(Cl)c4c(nc3c2)CCCC4)C(C)C1 (racemic) | K [12]: 0.8 ×10⁻³ /min
7 | 21 min | 43 uL/min/mL | 16 min | 58 uL/min/mL | 0.17 µM | CCCOC(=O)N1CCN(C(=O)c2ccc3c(Cl)cc(-c4ccccc4)nc3c2)C[C@H]1C | GI50 [9]: 24.4 µM; GI50 [10]: 0.79 µM; inhibition [11]: 55%
8 |  |  |  |  | 0.36 µM | CCCCOC(=O)N1CCN(C(=O)c2ccc3c(Cl)c4c(nc3c2)CCCC4)CC1 | 
9 |  |  |  |  | 123 µM | COC(=O)N1CCN(C(=O)c2ccc3c(Cl)c4c(nc3c2)CCCC4)CC1 | 
10 |  |  |  |  | > 750 µM | NCCCC(=O)N1CCN(C(=O)c2ccc3c(Cl)c4c(nc3c2)CCCC4)CC1 | 
11 |  |  |  |  |  | C=CC(=O)Nc1cccc(OC)c1 | K [12]: 3.4 ×10⁻³ /min
12 |  |  |  |  | 0.25 µM | CCCOC(=O)N1CCN(C(=O)c2ccc3c(Cl)c4c(nc3c2)CCCC4)[C@H](C)C1 | 
13 |  |  |  |  | 0.14 µM | CCCOC(=O)N1CCN(C(=O)c2ccc3c(Cl)c4c(nc3c2)CCCC4)[C@@H](C)C1 | 
14 |  |  |  |  | 30.5 µM | CCOC(=O)N1CCN(C(=O)c2ccc3c(Cl)c4c(nc3c2)CCC4)CC1 | 
15 |  |  |  |  | > 750 µM | CCOC(=O)N1CCN(C(=O)c2ccc3c(C)c4c(nc3c2)CCCC4)CC1 | 
16 | 28 min | 32 uL/min/mL | 22 min | 43 uL/min/mL |  | CCCOC(=O)N1CCN(C(=O)c2ccc3c(Cl)cc(-c4ccc(OC)cc4)nc3c2)CC1 | GI50 [9]: > 100 µM
17 |  |  |  |  | 20.4 µM | CCOC(=O)N1CCN(C(=O)c2ccc3c(Cl)c4c(nc3c2)CCCCC4)CC1 | 
18 |  |  |  |  | 0.37 µM | CCCOC(=O)N1CCN(C(=O)c2ccc3c(Cl)c4c(nc3c2)CCCC4)CC1 | 
19 |  |  |  |  |  | CCCOC(=O)N1CCN(C(=O)c2ccc3c(Cl)c4c(nc3c2)CC(CN)CC4)CC1 (stereo not drawn) | Papp A→B [13]: 4.43 ×10⁻⁶ cm/s; Papp B→A [14]: 16.2 ×10⁻⁶ cm/s
20 |  |  |  |  | 132 µM | NCCOC(=O)N1CCN(C(=O)c2ccc3c(Cl)c4c(nc3c2)CCCC4)CC1 | 
21 |  |  |  |  | > 750 µM | CCOC(=O)N1CCN(C(=O)c2ccc3cc4c(nc3c2)CCCC4)CC1 | 
22 |  |  |  |  | > 250 µM | CCCOC(=O)N1CCN(C(=O)c2ccc3ccc(-c4ccccc4)nc3c2)C[C@H]1C | GI50 [9]: 60.8 µM; GI50 [10]: > 10 µM; inhibition [11]: inactive
23 | 9 min | 107 uL/min/mL | 4 min | 245 uL/min/mL | 4.78 µM | CCOC(=O)N1CCN(C(=O)c2ccc3c(Cl)c4c(nc3c2)CCCC4)CC1 | GI50 [9]: > 100 µM
24 |  |  |  |  | 0.067 µM | CCCOC(=O)N1CCN(C(=O)c2ccc3c(Cl)c4c(nc3c2)CC(CN)CC4)[C@@H](C)C1 (stereo partly drawn) | K [12]: 0.5 ×10⁻³ /min
